Publication PMC9302452 (ACS Bio & Med Chem Au, 2022)

How the values were obtained:
[1] = target: T1, ERRα (Homo sapiens, UniProt P11474); assay: AAB-Luc cells stably expressing ERRα luciferase reporter; type: cell-based
T1 sequence (P11474 1-423): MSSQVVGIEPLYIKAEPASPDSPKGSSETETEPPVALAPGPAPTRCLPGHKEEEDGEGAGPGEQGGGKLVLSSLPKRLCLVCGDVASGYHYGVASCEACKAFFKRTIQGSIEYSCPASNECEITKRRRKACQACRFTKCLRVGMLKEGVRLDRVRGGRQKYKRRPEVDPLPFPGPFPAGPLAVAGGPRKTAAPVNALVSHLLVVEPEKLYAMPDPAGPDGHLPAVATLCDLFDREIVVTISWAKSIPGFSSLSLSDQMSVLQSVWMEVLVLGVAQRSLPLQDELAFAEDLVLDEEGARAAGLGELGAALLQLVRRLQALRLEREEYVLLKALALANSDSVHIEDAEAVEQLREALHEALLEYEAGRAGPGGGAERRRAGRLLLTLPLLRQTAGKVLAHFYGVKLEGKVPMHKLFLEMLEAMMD
Procedure, shortened: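 HEK293T cells were stably transduced at MOI 7 with a lentiviral AAB-GFP-Luc reporter. AAB is the ERRα response element, and the vector carries GFP and luciferase markers. The ERRα luciferase reporter read-out was multiplexed with a cell-viability assay. Test compounds were screened in three independent experiments.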

[2] = target: T2, ERRα-LBD (Homo sapiens, UniProt P11474); assay: AlphaScreen assay, interaction of ERRα-LBD with PGC1α peptide; type: binding
T2 sequence (P11474 193-421 limits assumed): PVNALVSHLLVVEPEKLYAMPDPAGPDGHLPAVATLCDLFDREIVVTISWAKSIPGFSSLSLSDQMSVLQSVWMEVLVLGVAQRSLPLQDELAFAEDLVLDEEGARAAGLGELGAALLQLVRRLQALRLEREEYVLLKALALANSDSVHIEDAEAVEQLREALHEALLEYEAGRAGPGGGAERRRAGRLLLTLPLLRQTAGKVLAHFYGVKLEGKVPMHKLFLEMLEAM
Procedure, shortened: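 AlphaScreen used a hexahistidine detection kit with 200 nM His-tagged ERRα-LBD and 50 nM biotinylated PGC1α cofactor peptide, plus donor and acceptor beads. Buffer was 50 mM MOPS, 50 mM NaF, 0.05 mM CHAPS and 0.1 mg/mL BSA at pH 7.4. Test compound was added as a serial dilution series, and EC50 was derived from enhancement of the LBD–peptide interaction.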

[3] = tested on: ERRα; assay: Real-time PCR, transcriptional level of ERRα; type: cell-based; conditions: 5.0 μM, 24 h incubation
Procedure, shortened: (§1)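 mRNA was quantified by real-time PCR with SYBR Premix Ex Taq under optimised conditions. Gene expression was normalised to Gapdh as the reference gene.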

[4] = tested on: ERRγ; assay: Real-time PCR, transcriptional level of ERRγ; type: cell-based; conditions: 5.0 μM, 24 h incubation
Procedure, shortened: as §1

[5] = tested on: ERβ; assay: Expression of other nuclear hormone receptors: ERβ; type: cell-based; conditions: Figure S3
[6] = tested on: ERγ; assay: Expression of other nuclear hormone receptors: ERγ; type: cell-based; conditions: Figure S3
[7] = tested on: glucose/insulin-induced HepG2-IR cells; assay: Oil red O lipid accumulation, glucose/insulin-induced HepG2-IR cells; type: cell-based; conditions: high glucose/high insulin HepG2-IR, 10.0 μM, 48 h
Procedure, shortened: (§2)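 HepG2 steatosis models were induced two ways. Line 3 used DMEM with 10% FBS and 1% BSA plus palmitic (0.33 mM) and oleic (0.66 mM) acid, final 1.0 mM, for 24 h. Line 4 used high glucose and insulin. Cells received DMSO or 10.0 μM test compound for 48 h; Erra overexpression and shRNA knockdown served as controls. Cells were formaldehyde-fixed, stained with 0.5% oil red O in isopropanol for 30 min with hematoxylin counterstain, and lipid was quantified.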

[8] = tested on: FFA-induced HepG2-IR cells; assay: Oil red O lipid accumulation, FFA-induced HepG2-IR cells; type: cell-based; conditions: palmitic acid (FFA) HepG2-IR, 10.0 μM, 48 h
Procedure, shortened: as §2

[9] = tested on: HepG2-IR cells; assay: Glucose uptake assay in HepG2-IR cells; type: cell-based
Procedure, shortened: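 HepG2-IR cells were starved 2 h in serum-free medium, then washed in glucose-free KRPH buffer (HEPES, pH 7.4, 0.2% fatty-acid-free BSA). They were incubated 30 min in KRPH with 5.0 μM test compound, 5 mM D-glucose and 2-deoxy-D-[3H]glucose. After ice-cold PBS washes, cells were lysed in 0.5 M NaOH/0.1% SDS and neutralised with HCl. Uptake was read by liquid scintillation counting.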

[10] = Tissue distribution after oral administration; type: in vivo; conditions: male, SD, rat, 30 mg/kg
Procedure, shortened: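 Male SD animals received a single oral gavage of test compound at 30 mg/kg in 0.5% CMC-Na. Blood and tissues were collected at 0.25, 0.5, 2 and 4 h, with 3 animals per time point. Heparinised blood was centrifuged and plasma stored at −80 °C. Plasma and tissue concentrations were measured by LC/MS and expressed as tissue-to-plasma ratios.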

[11] = tested on: HFD-induced obese mice; assay: HFD-induced obese C57 mice, daily oral treatment for 4 weeks; type: in vivo, mouse
Procedure, shortened: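 C57 mice were made obese on HFD for 8 weeks; low-fat-diet mice served as controls. They were then gavaged daily for 4 weeks with test compound (10 or 30 mg/kg) or PBS vehicle diluted in 0.5% CMC-Na. Body weight and fasting glucose were tracked during dosing. Mice were fasted overnight and killed, and livers were taken for kit-based CS activity, mtDNA and SYBR qPCR (Gapdh reference); n = 5.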

[12] = abdominal adipose tissue/plasma
[13] = 10 and 30 mg/kg/day oral, 4 weeks

COc1ccc2c(=O)n(C)c(-c3ccccc3)nc2c1 [Compound 7, 7-methoxy-3-methyl-2-phenyl quinazolin-4(3H)-one]
EC50 [1]: 2.7 µM | EC50 [2]: 0.086 µM | Elevation of transcriptional level of ERRα [3]: approximately 2.5 fold | Effect on transcriptional level of ERRγ [4]: did not display an obvious effect | Expression of ERβ [5]: not obviously affected | Expression of ERγ [6]: not obviously affected | Lipid accumulation (oil red O) [7]: significantly alleviated lipid accumulation | Lipid accumulation (oil red O) [8]: significantly alleviated lipid accumulation | Glucose uptake [9]: significantly enhanced | Kp at 0.25 h [10, 12]: 7.4 | Kp at 0.5 h [10, 12]: 30.1 | Kp at 2 h [10, 12]: 22.8 | Kp at 4 h [10, 12]: 235 | Kp at 0.25 h ([10]; liver/plasma): 58.9 | Kp at 0.5 h ([10]; liver/plasma): 39.8 | Kp at 2 h ([10]; liver/plasma): 28.6 | Kp at 4 h ([10]; liver/plasma): 47.4 | Body weight [11, 13]: did not obviously affect body weight | Glucose tolerance (IGTT) [11, 13]: improved glucose tolerance | Insulin resistance (ITT) [11, 13]: improved glucose tolerance and insulin resistance | Fasting glucose levels ([11]; 10 and 30 mg/kg/day oral, 4 weeks, vs vehicle): decreased fasting glucose levels | Plasma FFA ([11]; HFD-elevated level): attenuated | Plasma TC ([11]; HFD-elevated level): attenuated | Plasma TG ([11]; HFD-elevated level): attenuated | Plasma insulin ([11]; HFD-elevated level): attenuated | Transcription of Errα and target genes (Pdk4, Atp5β, Pgc1α) in mouse liver ([11]; both 10 and 30 mg/kg): significantly elevated transcription | Expression of FFA oxidation genes Mcad and Cpt1a in liver ([11]; compound-treated group): obviously enhanced | Food intake ([11]; compound-treated vs PBS-fed mice): similar | Serum ALT level ([11]; daily oral): dampened | Serum AST level ([11]; daily oral): dampened | Hepatic steatosis (Oil red O and HE staining) ([11]; daily oral, both 10 and 30 mg/kg): potently mitigated hepatic steatosis | CS activity ([11]; liver): higher CS activity | Copy number of mitochondrial DNA ([11]; liver): elevated | Fatty acid oxidation ([11]; liver tissue): higher | Protein levels of AOX1, Cytochrome C, SDH, CPT1A ([11]; liver, western blot): elevated | Oxygen consumption ([11]; metabolic cage): elevated oxygen consumption | Protein levels of ERRα, PDK4, MCAD, ATP5β in liver ([11]; western blot): significantly increased protein levels | Akt signaling pathways in the liver (p-Akt/total Akt) ([11]; western blot of liver tissue): significantly sensitized Akt signaling pathways
